Test results published in ChEMBL document CHEMBL1139582, “Interaction of chiral MS-245 analogs at h5-HT6 receptors” (Bioorg Med Chem Lett, 2005).
pKi: −log10 of the molar value.

Target: 5-hydroxytryptamine receptor 6 (Homo sapiens, UniProt P50406)
Assay: Binding affinity against h5-HT6 receptor transiently expressed in HEK293 cells
Format: cell-based
How it was run: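 Harvested transfected cells 72 h post-transfection (medium changed at 24 h; dialyzed serum added 24 h later to remove 5-HT), washed in PBS pH 7.40, stored frozen at -80 °C. Competition binding at room temperature, 90 min, in 50 mM Tris-Cl, 10 mM MgCl2, 0.1 mM EDTA pH 7.40 with [3H]LSD 1 nM final; 10 µM clozapine defines nonspecific binding.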

Chain of 5-hydroxytryptamine receptor 6 (P50406 whole entry): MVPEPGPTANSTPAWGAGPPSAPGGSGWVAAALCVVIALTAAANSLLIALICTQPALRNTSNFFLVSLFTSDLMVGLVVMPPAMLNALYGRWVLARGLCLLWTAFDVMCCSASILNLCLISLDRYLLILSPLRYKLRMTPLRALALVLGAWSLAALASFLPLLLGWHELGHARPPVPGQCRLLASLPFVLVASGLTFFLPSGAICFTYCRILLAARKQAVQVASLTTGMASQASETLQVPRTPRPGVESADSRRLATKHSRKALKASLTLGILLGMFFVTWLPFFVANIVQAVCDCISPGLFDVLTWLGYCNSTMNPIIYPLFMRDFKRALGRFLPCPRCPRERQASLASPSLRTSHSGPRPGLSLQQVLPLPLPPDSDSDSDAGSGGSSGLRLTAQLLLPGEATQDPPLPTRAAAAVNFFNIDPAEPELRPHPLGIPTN

With `CN(C)CCc1cn(S(=O)(=O)c2ccccc2)c2ccccc12` the pKi was 8.40.

`CN1CCC[C@@H]1Cc1cn(S(=O)(=O)c2ccccc2)c2ccccc12` was tested, and the pKi was 9.52.

Work on `c1ccc2c(C[C@@H]3CCCN3)c[nH]c2c1` yielded a pKi of 5.62.

Compound `CN1CCC[C@H]1Cc1cn(S(=O)(=O)c2ccccc2)c2ccccc12` has a pKi of 8.77.

With `CN1CCC[C@H]1Cc1c[nH]c2ccccc12` the pKi was 8.04.

With `c1ccc2c(C[C@H]3CCCN3)c[nH]c2c1` the pKi was 7.22.

`O=S(=O)(c1ccccc1)n1cc(C[C@@H]2CCCN2)c2ccccc21` gave a pKi of 7.34.

`CN1CCC[C@H]1Cn1cc(Cc2ccccc2)c2ccccc21` gave a pKi of 7.54.

In the case of `O=S(=O)(c1ccccc1)n1cc(C[C@H]2CCCN2)c2ccccc21`, the pKi was 8.11.

`CN1CCC[C@@H]1Cc1c[nH]c2ccccc12` gave a pKi of 6.19.

With `CN1CCC[C@@H]1Cn1cc(Cc2ccccc2)c2ccccc21` the pKi was 8.00.
